Peptide text beside a SMILES is read from it.
Assays:
[1] = target: T1, Mu-type opioid receptor (Rattus norvegicus, UniProt P33535); assay: Displacement of [3H]DAMGO from mu opioid receptor in rat brain membranes; assay type: cell membranes
[2] = target: Delta-type opioid receptor (Rattus norvegicus, UniProt P33533); assay: Displacement of [3H]naltrindole from delta opioid receptor in rat brain membranes; assay type: cell membranes
[3] = Selectivity for mu opioid receptor over delta opioid receptor in rat brain membranes; assay type: cell membranes
[4] = target: Delta-type opioid receptor (Homo sapiens, UniProt P41143); assay: Antagonist activity at delta opioid receptor expressed in CHO cells assessed as release of intracellular calcium ions by aequorin luminescence-based calcium assay; assay type: functional, cell-based
Chain of Delta-type opioid receptor (Homo sapiens, UniProt P41143) (P41143 whole entry): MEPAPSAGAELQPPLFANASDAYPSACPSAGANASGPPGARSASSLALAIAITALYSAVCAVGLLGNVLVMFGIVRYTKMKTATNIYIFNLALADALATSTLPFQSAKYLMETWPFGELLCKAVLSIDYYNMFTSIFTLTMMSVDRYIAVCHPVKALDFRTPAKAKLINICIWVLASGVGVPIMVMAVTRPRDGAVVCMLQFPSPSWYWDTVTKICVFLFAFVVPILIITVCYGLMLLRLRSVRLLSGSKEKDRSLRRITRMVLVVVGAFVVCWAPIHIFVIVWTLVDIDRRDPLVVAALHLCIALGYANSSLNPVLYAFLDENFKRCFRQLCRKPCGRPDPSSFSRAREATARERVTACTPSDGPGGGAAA

[5] = tested on: Mus musculus; assay: Antinociceptive activity in mouse assessed as paw licking latency at 5 ug, icv in presence of endomorphin-2 by hot plate test; assay type: functional
How it was run: (§1)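 Mouse hot plate test with intracerebroventricular co-injection of endomorphin-2 (3 ug/animal) plus antagonist: naloxone at 5 ug/animal, or analog at 10 ug/animal. Rearing, paw-licking and jumping latencies were measured against saline controls and converted to %MPE = (t1 − t0)/(t2 − t0) × 100, with a 240 s cutoff.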

[6] = tested on: Mus musculus; assay: Antinociceptive activity in mouse assessed as rearing latency at 5 ug, icv in presence of endomorphin-2 by hot plate test; assay type: functional; how it was run: as §1
[7] = tested on: Mus musculus; assay: Antinociceptive activity in mouse assessed as jumping latency at 5 ug, icv in presence of endomorphin-2 by hot plate test; assay type: functional; how it was run: as §1
[8] = tested on: Mus musculus; assay: Antinociceptive activity in mouse assessed as paw licking latency at 10 ug, icv in presence of endomorphin-2 by hot plate test; assay type: functional; how it was run: as §1
[9] = tested on: Mus musculus; assay: Antinociceptive activity in mouse assessed as jumping latency at 10 ug, icv in presence of endomorphin-2 by hot plate test; assay type: functional; how it was run: as §1
[10] = tested on: Mus musculus; assay: Antinociceptive activity in mouse assessed as rearing latency at 10 ug, icv by hot plate test; assay type: functional
How it was run: (§2)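 Mice, single intracerebroventricular peptide injection; hot plate latencies recorded for rearing, paw licking and jumping. Control latencies (t0) taken after saline, test latencies (t1) after peptide. Expressed as %MPE = (t1 − t0)/(t2 − t0) × 100, with a cutoff time (t2) of 240 s.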

[11] = tested on: Mus musculus; assay: Antinociceptive activity in mouse assessed as paw licking latency at 10 ug, icv by hot plate test; assay type: functional; how it was run: as §2
[12] = tested on: Mus musculus; assay: Antinociceptive activity in mouse assessed as rearing latency at 10 ug, icv in presence of endomorphin-2 by hot plate test; assay type: functional; how it was run: as §1
[13] = target: T1, Mu-type opioid receptor; assay: Displacement of [3H]naloxone from mu opioid receptor in rat brain membranes; assay type: cell membranes
[14] = tested on: Mus musculus; assay: Antinociceptive activity in mouse assessed as jumping latency at 10 ug, icv by hot plate test; assay type: functional; how it was run: as §2

T1 sequence (P33535 whole entry): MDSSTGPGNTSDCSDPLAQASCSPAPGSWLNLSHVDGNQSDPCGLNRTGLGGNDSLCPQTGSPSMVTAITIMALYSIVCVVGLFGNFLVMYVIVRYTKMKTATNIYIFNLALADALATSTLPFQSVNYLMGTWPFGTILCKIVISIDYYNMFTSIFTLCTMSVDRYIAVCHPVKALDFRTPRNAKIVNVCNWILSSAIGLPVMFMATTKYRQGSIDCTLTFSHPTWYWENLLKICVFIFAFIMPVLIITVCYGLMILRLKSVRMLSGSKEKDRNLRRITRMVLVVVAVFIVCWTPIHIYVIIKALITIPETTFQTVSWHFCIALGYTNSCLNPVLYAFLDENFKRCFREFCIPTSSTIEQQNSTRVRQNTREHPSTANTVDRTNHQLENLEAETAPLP
Chain of Delta-type opioid receptor (Rattus norvegicus, UniProt P33533) (P33533 whole entry): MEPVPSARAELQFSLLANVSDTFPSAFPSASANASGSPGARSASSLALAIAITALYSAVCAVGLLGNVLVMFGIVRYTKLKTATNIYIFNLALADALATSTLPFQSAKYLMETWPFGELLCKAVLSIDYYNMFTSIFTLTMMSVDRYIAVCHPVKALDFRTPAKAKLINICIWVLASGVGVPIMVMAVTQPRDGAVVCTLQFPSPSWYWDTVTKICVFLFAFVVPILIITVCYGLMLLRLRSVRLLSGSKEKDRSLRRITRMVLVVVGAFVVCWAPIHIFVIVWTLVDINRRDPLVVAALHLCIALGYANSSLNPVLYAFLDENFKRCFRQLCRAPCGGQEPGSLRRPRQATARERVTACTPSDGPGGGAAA

Row | SMILES | IC50 [1] [nM] | IC50 [2] [nM] | IC50 [3] [nM] | EC50 [4] [nM] | MPE [5] [%] | MPE [6] [%] | MPE [7] [%] | MPE [8] [%] | MPE [9] [%] | MPE [10] [%] | MPE [11] [%] | MPE [12] [%] | IC50 [13] [nM] | MPE [14] [%]
1 | CN(CC(=O)N[C@@H](Cc1ccccc1)C(=O)N[C@H](Cc1ccc2ccccc2c1)C(N)=O)C(=O)[C@@H](N)Cc1ccc(O)cc1 | 1560 | > 10000 | > 6.41 | > 1000 |  |  |  |  |  |  |  |  |  | 
2 | C=CCN1CC[C@]23c4c5ccc(O)c4O[C@H]2C(=O)CC[C@@]3(O)[C@H]1C5 [NALOXONE] |  |  |  |  | 0.34 | 0.22 | 2.19 |  |  |  |  |  |  | 
3 | Cc1cc(O)cc(C)c1C[C@H](N)C(=O)N1CCC[C@H]1C(=O)N[C@@H](Cc1ccccc1)C(=O)N[C@H](Cc1ccc2ccccc2c1)C(N)=O (HELM PEPTIDE1{[Cc1cc(O)cc(C)c1C[C@H](N)C(=O)[*:2]].P.F.[O=C([C@@H](Cc1ccc2ccccc2c1)N[*:1])[*:2]].[am]}$$$$V2.0) | 1.52 |  | 5.09 |  |  |  |  | 0.26 | 2.26 | 0.18 | 0.09 | 0.13 |  | 
4 | NC(=O)[C@@H](Cc1ccc2ccccc2c1)NC(=O)[C@H](Cc1ccccc1)NC(=O)[C@@H]1CCCN1C(=O)[C@@H](N)Cc1ccc(O)cc1 (HELM PEPTIDE1{Y.P.F.[O=C([C@@H](Cc1ccc2ccccc2c1)N[*:1])[*:2]].[am]}$$$$V2.0) |  |  |  |  |  |  |  | 2.94 | 17.9 |  |  | 5.26 | 19.5 | 
5 | Cc1cc(O)cc(C)c1C[C@H](N)C(=O)N(C)CC(=O)N[C@@H](Cc1ccccc1)C(=O)N[C@H](Cc1ccc2ccccc2c1)C(N)=O (HELM PEPTIDE1{[Cc1cc(O)cc(C)c1C[C@H](N)C(=O)[*:2]].[Sar].F.[O=C([C@@H](Cc1ccc2ccccc2c1)N[*:1])[*:2]].[am]}$$$$V2.0) | 0.01 | > 10000 | > 10000 | > 1000 |  |  |  | 1.89 | 11.5 | 0.09 | 0.04 | 3.63 |  | 1.42

Reference: ChEMBL document CHEMBL1141475 (Bioorg Med Chem Lett, 2008)
